In paper PMC5503496 (Drug Design, Development and Therapy, 2017):
“Also recorded” adds a separate entry of the source.

What was measured:
mushroom tyrosinase = mushroom tyrosinase (Agaricus bisporus, UniProt C7FF04); experiment: Kinetic analysis of the inhibition of tyrosinase; type: biochemical; conditions: Lineweaver-Burk plots, L-DOPA
[1] = system: pigmentation of zebrafish; experiment: In vivo depigmentation assay in zebrafish; parameters: species or system zebrafish (Danio rerio); conditions: zebrafish embryos, 50 µM, 9 to 72 hpf
Method in brief: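 Synchronized embryos from wild-type adults (kept at 28.5°C, 14 h light/10 h dark) were placed 2–3 per well in E3 medium (NaCl 5 mM, KCl 0.17 mM, CaCl2 0.33 mM, MgSO4 0.33 mM). […] Dechorionated embryos were anesthetized with MS-222, mounted in 1% methyl cellulose and photographed by stereomicroscope. Pigmentation was quantified by pixel measurement.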

[2] = system: melanin contents in zebrafish embryos; experiment: Determination of melanin contents in zebrafish; type: in vivo, zebrafish (Danio rerio); conditions: 50 µM, 72 hpf

Chain of mushroom tyrosinase (C7FF04 1-392 limits assumed): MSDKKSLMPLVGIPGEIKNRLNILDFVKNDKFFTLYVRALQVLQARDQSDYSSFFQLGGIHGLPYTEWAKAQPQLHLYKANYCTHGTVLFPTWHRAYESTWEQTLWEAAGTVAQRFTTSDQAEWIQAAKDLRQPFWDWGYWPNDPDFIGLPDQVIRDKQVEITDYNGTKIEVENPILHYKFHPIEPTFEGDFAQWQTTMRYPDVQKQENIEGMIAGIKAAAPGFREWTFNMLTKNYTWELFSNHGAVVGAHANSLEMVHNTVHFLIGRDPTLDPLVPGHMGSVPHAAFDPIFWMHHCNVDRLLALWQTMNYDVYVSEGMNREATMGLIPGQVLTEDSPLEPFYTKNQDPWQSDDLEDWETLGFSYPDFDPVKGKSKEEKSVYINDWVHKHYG

Inhibition type (mushroom tyrosinase)	Structure (SMILES)	pigmentation level (decreased to) [1]	melanin contents [2]
	O=c1cc(CO)occ1O [Kojic acid]	24.2%	only slightly reduced the melanin contents
mixed-type inhibition	Cc1ccc(C(C)C)cc1NC(=O)COC(=O)/C=C/c1ccccc1 [6a, 2-[2-methyl-5-(propan-2-yl)anilino]-2-oxoethyl (2E)-3-phenylprop-2-enoate]		
mixed-type inhibition	Cc1ccc(C(C)C)cc1NC(=O)COC(=O)/C=C/c1ccccc1O [6b, 2-[2-methyl-5-(propan-2-yl)anilino]-2-oxoethyl (2E)-3-(2-hydroxyphenyl)prop-2-enoate]		

Structure (SMILES)	Inhibition type (mushroom tyrosinase)	pigmentation level (decreased to) [1]	melanin contents [2]
Cc1ccc(C(C)C)cc1NC(=O)COC(=O)c1ccc(O)cc1O [4c, 2-[2-methyl-5-(propan-2-yl)anilino]-2-oxoethyl 2,4-dihydroxybenzoate]	non-competitive inhibition; also recorded: non-competitively		
